Assays:
METTL3/14 = settings: read-out: Km of SAM for METTL3/14; cited from earlier work
[1] = test system: non-leukaemic haemopoietic cell line HPC7; format: cell-based
[2] = test system: human AML patient derived xenografts (PDX); experiment: Human AML patient derived xenograft; format: in vivo, mouse
normal haematopoiesis = experiment: Toxicity on normal haematopoiesis in vivo; set-up: species or system mouse; settings: 50 mg/kg daily for 14 days
panel of 468 kinases = experiment: KINOMEscan kinase binding panel; settings: 10 µM; inhibition = less than 50% control activity
[3] = test system: normal human cord blood CD34+ cells; experiment: Colony-forming efficiency of cord blood CD34+ cells; format: cell-based; settings: 1, 5 or 10 µM
Outline: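 Human cord-blood CD34+ cells were plated in StemMACS HSC-CFU semi-solid medium with the test compound at the indicated concentrations or DMSO. Colonies were counted by microscopy 12–14 days after plating.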

primary murine AML cells = experiment: Colony forming; format: cell-based, mouse; settings: 1 μM
Outline: (§1)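 Lineage-negative cells from wild-type mice or primary murine AML cells, 10,000 per well, were plated in triplicate wells of M3434 methylcellulose with 1 μM test compound. Colonies were counted after 7 days. Another 10,000 cells were then re-seeded and re-counted weekly through the 3rd replating.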

MOLM-13 cells = experiment: Polysome fractionation and RT-qPCR in MOLM-13 cells; format: cell-based, human
Outline: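 MOLM-13 cells (5 × 10^7) were exposed to DMSO or 1 μM test compound for 72 h, then to 0.1 mg/ml cycloheximide for 5 min at 37 °C. Lysates were fractionated on a sucrose gradient. RNA from each fraction, or total RNA (RNeasy), was quantified by RT-qPCR in triplicate, normalised to GAPDH, using the standard-curve or comparative CT method.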

[4] = test system: primary murine MLL-AF9/Flt3^Itd/+ AML; experiment: Primary murine MLL-AF9/Flt3Itd/+ AML in vivo model; set-up: species or system mouse
METTL16 = molecular target: T1, METTL16 (Homo sapiens, UniProt Q86W50); experiment: RNA methyltransferase RFMS activity assay; format: biochemical; settings: dose-range, top concentration 120 μM
T1 sequence (Q86W50 1-562): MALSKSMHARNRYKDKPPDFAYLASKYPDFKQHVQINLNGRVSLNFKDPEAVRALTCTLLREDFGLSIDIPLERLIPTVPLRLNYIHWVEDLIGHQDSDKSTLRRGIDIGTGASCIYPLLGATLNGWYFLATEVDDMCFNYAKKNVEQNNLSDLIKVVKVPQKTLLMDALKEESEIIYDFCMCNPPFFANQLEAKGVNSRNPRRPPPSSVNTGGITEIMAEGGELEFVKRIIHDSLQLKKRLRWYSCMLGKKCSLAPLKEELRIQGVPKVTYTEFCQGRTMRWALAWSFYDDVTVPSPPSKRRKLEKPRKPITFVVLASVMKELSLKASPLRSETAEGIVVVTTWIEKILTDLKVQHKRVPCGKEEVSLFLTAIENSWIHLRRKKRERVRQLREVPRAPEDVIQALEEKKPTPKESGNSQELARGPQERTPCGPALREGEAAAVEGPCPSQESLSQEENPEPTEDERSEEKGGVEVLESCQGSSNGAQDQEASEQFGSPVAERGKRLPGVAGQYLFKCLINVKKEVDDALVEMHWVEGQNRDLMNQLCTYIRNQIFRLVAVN

[5] = molecular target: METTL3/METTL14 heterodimer (Homo sapiens, UniProt Q86U44); experiment: Surface plasmon resonance; format: binding; settings: 50 µM SAM in running buffer
[6] = test system: MOLM-13 and primary murine AML cells; experiment: Flow cytometry of differentiation, cell cycle and apoptosis in AML cells; format: cell-based
Outline: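 Human and/or mouse AML cells were exposed to DMSO or test compound and analysed at the indicated timepoints on an LSRFortessa. Myeloid differentiation was read by anti-mouse CD11b PE/Cy5 or anti-human CD11b PE staining. Apoptosis was read by Annexin V staining. Cell cycle was read by BrdU incorporation with FITC or APC BrdU flow kits.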

[7] = test system: SP1 and BRD4 protein levels, MOLM-13 cells; experiment: Western blot of METTL3 biomarkers in MOLM-13; format: cell-based, human; settings: MOLM-13, 72 hours
Outline: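 MOLM-13 cells were exposed to DMSO or indicated concentrations of test compound for 72 h. Pellets were lysed in 50 mM Tris-HCl pH 8, 450 mM NaCl, 0.1% NP-40 and 1 mM EDTA, with 1 mM DTT and protease/phosphatase inhibitors. Immunoblots were probed with anti-SP1, N- and C-terminal anti-BRD4, and actin or GAPDH antibodies.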

[8] = test system: panel of human AML cell lines; experiment: Proliferation assay, AML cell line panel; format: cell-based; settings: 0.04-50 μM, read on day 6
[9] = test system: m6A on poly-A+-enriched RNA, MOLM-13 cells; experiment: RNA nucleoside quantification by mass spectrometry in MOLM-13; format: cell-based, human; settings: MOLM-13, 24 hours
[10] = test system: normal haematopoietic stem and progenitor cells (HSPCs); experiment: Colony forming; format: cell-based, mouse; settings: 1 μM, WT Lin- cells
Outline: as §1

[11] = Pharmacokinetic analysis in mice; format: in vivo, mouse; settings: single intra-peritoneal dose of 50 mg/kg, over 24h
[12] = test system: m6A peaks on poly-A+-enriched RNA, MOLM-13 cells; experiment: m6A-meRIP-seq and meRIP-qPCR in MOLM-13 cells; format: cell-based, human
[13] = murine or patient-derived AML cells from treated primary transplants
[14] = MOLM-13 and primary murine AML cells

METTL3/METTL14 heterodimer, sequence (Q86U44 whole entry): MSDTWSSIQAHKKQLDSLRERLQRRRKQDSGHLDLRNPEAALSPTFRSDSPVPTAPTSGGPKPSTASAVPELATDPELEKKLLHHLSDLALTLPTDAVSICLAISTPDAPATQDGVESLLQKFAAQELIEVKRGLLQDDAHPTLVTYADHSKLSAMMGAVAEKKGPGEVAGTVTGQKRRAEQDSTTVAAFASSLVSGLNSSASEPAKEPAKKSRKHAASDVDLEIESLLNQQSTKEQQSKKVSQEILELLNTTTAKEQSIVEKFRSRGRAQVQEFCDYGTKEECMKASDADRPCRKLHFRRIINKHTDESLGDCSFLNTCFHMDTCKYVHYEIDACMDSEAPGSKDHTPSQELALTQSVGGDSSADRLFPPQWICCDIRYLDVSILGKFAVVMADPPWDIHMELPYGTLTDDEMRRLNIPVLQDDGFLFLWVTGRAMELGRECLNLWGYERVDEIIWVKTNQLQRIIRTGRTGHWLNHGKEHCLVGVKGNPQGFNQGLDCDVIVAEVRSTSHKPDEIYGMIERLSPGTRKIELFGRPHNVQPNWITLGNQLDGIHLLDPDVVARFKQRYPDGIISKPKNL
METTL3/METTL14 heterodimer, sequence (Q9HCE5 whole entry partner): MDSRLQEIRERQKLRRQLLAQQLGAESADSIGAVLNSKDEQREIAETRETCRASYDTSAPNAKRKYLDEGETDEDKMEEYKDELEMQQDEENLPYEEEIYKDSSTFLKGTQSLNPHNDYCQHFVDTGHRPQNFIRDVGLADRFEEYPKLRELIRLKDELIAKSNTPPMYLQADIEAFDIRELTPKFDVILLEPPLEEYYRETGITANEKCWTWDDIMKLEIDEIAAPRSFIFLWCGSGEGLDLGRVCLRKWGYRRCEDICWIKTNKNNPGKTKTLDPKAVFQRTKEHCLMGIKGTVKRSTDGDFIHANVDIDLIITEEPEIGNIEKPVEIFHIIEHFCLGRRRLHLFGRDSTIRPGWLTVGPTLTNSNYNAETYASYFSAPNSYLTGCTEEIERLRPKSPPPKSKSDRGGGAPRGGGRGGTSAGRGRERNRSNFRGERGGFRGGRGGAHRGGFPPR

## C[S+](CC[C@H](N)C(=O)[O-])C[C@H]1O[C@@H](n2cnc3c(N)ncnc32)[C@H](O)[C@@H]1O (stereo partly shown) [SAM, S-adenosyl methionine]
METTL3/14
  Km: 0.1 µM

## O=C(NCc1cn2cc(CNCC3CCCCC3)ccc2n1)c1cc(=O)n2ccccc2n1 [STM2457]
[1]; Annexin V, 1 µM
  apoptosis in normal non-leukaemic haemopoietic cells: not in normal non-leukaemic haemopoietic cells
[1]; non-leukaemic HPC7, 1 µM
  differentiation and cell cycle in HPC7: the same effects were not identified
[2]; 50 mg/kg
  human CD45+ cells in bone marrow and spleen: reduction of human CD45^+ cells in bone marrow and spleen
[2]; 50 mg/kg IP daily
  mouse lifespan in PDX: significantly prolonged
  toxicity and body weight in PDX mice: no overt toxicity or effect on mouse body weight
[2]; 50 mg/kg IP daily, 3 PDX models
  engraftment and AML expansion in PDX: impairment of engraftment and AML expansion
[2]; 30 or 50 mg/kg
  total m6A levels on poly-A+-enriched RNA in PDX bone marrow: significantly reduced
Normal haematopoiesis
  bone marrow HSCs and early progenitors, peripheral blood counts, body weight: No significant changes
  m6A levels on poly-A+-enriched RNA of healthy bone marrow: significantly reduced
Panel of 468 kinases
  inhibitory effect on kinase panel: no inhibitory effect
[3]
  colony-forming ability of normal human cord blood CD34+ cells: did not affect
Primary murine AML cells
  clonogenic potential of primary murine AML cells: significantly reduced
MOLM-13 cells; MOLM-13, 1μM, 72 hours
  polysome profile: loss of high polysome fractions
MOLM-13 cells; MOLM-13, RT-qPCR of total RNA
  overall RNA expression levels of BRD4 and SP1: showed no alterations
[4]; 30 mg/kg
  CD48+ intensity of L-GMP cells: increased
  engrafted AML cells in bone marrow: reduction in the engrafted AML cells
  spleen size: reduction in spleen size
[4]; bone marrow, PDX 50 mg/kg and murine model 30 mg/kg
  CD93+ and L-GMP leukaemia stem cell populations: significantly reduced
[4]; [13]
  AML cells in peripheral blood after re-transplantation: marked decrease
  lifespan after re-transplantation: significant lifespan prolongation
METTL16
  inhibition of METTL16: no inhibition
[5]
  binding mode with SAM in the SPR running buffer: co-factor competitive binding mode
[6]; Annexin V, 1 µM
  apoptosis in human and mouse AML models: induced apoptosis
[6]; [14]
  cell cycle (BrdU): cell cycle arrest
  myeloid differentiation (CD11b/Mac1): significant myeloid differentiation
[7]
  SP1 and BRD4 protein levels: dose-dependent reduction
[8]
  proliferation of human AML cell line panel: significant growth reduction in a concentration-dependent manner
[9]
  m6A on poly-A+-enriched RNA: concentration-dependent reduction
  other RNA modifications (m6Am, m6_2A, m7G) on poly-A+-enriched RNA: No changes were detected
[10]
  colony forming of normal haematopoietic stem and progenitor cells (HSPCs): no effect
[11]
  half-life / exposure in vivo: sufficient half-life
[12]; MOLM-13, 1 µM, 24 or 48 hours
  m6A levels in METTL3-dependent substrates including HOXA10 and MYC (meRIP-qPCR): reduced m^6A levels
[12]; MOLM-13, 1 μM, 48 hours, of 11,909 m6A peaks identified
  m6A peaks reduced upon treatment: 4,666

From paper PMC7613134 (Nature, 2021)
